How the values were obtained:
Type in all cases: functional, cell-based
[1] = test system: KB; assay: Antiproliferative activity against human KB cells after 72 hrs by MTT assay
Method in brief: (§1)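 Cells in 10% fetal calf serum, RPMI 1640 for all lines except MCF-7 (DMEM). Log-phase cells seeded at 2×10⁴ cells/ml, 37 °C, 5% CO₂. Compounds added after 24 h, then 72 h at 37 °C. MTT (5 mg/ml saline stock) for 3 h, formazan dissolved in DMSO, A570 read (ref 655 nm). IC₅₀ from dose-response curves. Mean of three independent experiments.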

[2] = Antiproliferative activity against human CNE2 cells after 72 hrs by MTT assay; settings: CNE-2, 72 h; method in brief: as §1
[3] = test system: MGC-803; assay: Antiproliferative activity against human MGC803 cells after 72 hrs by MTT assay; settings: MGC-803, 72 h; method in brief: as §1
[4] = Antiproliferative activity against human GLC82 cells after 72 hrs by MTT assay; settings: GLC82, 72 h; method in brief: as §1
[5] = test system: MDA-MB-453; assay: Antiproliferative activity against human MDA-MB-453 cells after 72 hrs by MTT assay; settings: MDA-MB-453, 72 h; method in brief: as §1
[6] = test system: MCF7; assay: Antiproliferative activity against human MCF7 cells after 72 hrs by MTT assay; settings: MCF7, 72 h; method in brief: as §1

Row | SMILES | IC50 [1] | IC50 [2] | IC50 [3] | IC50 [4] | IC50 [5] | IC50 [6]
1 | CCCCn1cnc2c(c(C)nc3ccccc32)c1=O | > 50 µM | > 50 µM | > 50 µM | > 50 µM | > 50 µM | > 50 µM
2 | CCCn1cnc2c(c(C)nc3ccccc32)c1=O | > 50 µM | > 50 µM | > 50 µM | > 50 µM | > 50 µM | > 50 µM
3 | Cc1nc2ccccc2c2ncn(C(C)C)c(=O)c12 | > 50 µM | > 50 µM | > 50 µM | > 50 µM | > 50 µM | > 50 µM
4 | Cc1nc2ccccc2c2ncn(N)c(=O)c12 | > 50 µM | > 50 µM | > 50 µM | > 50 µM | > 50 µM | > 50 µM
5 | Cc1nc2ccccc2c2ncn(CCO)c(=O)c12 | > 50 µM | > 50 µM | > 50 µM | > 50 µM | > 50 µM | > 50 µM
6 | Cc1nc2ccccc2c2ncn(CCN)c(=O)c12 | 39.8 µM | > 50 µM | 39.9 µM | > 50 µM | 45.7 µM | 43.5 µM
7 | Cc1nc2ccccc2c2ncn(CCc3ccccc3)c(=O)c12 | > 50 µM | > 50 µM | > 50 µM | 35.2 µM | 49.5 µM | > 50 µM
8 | Cc1nc2ccccc2c2ncn(Cc3ccccc3)c(=O)c12 | > 50 µM | 26.5 µM | > 50 µM | > 50 µM | > 50 µM | > 50 µM
9 | CCn1cnc2c(c(C)nc3ccccc32)c1=O | > 50 µM | > 50 µM | > 50 µM | > 50 µM | > 50 µM | > 50 µM
10 | CCC(C)n1cnc2c(c(C)nc3ccccc32)c1=O (stereo not given) | > 50 µM | > 50 µM | > 50 µM | > 50 µM | > 50 µM | > 50 µM
11 | Cc1nc2ccccc2c2ncn(CC(C)C)c(=O)c12 | > 50 µM | > 50 µM | > 50 µM | > 50 µM | > 50 µM | > 50 µM
12 | Cc1nc2ccccc2c2nc(Oc3cccc4ccccc34)n(-c3ccc(Cl)cc3)c(=O)c12 | 33.9 µM | 47 µM | 18.5 µM | 42.1 µM | > 50 µM | 37.9 µM
13 | COc1ccccc1Oc1nc2c(c(C)nc3ccccc32)c(=O)n1-c1ccc(Cl)cc1 | 39.2 µM | > 50 µM | > 50 µM | > 50 µM | 49.7 µM | 34 µM
14 | Cc1nc2ccccc2c2nc(Oc3ccc(Br)cc3)n(-c3ccc(Cl)cc3)c(=O)c12 | 29.5 µM | 28.7 µM | 15.3 µM | > 50 µM | 26.6 µM | 35.7 µM
15 | Cc1nc2ccccc2c2nc(Oc3ccc4c(c3)OCO4)n(-c3ccc(Cl)cc3)c(=O)c12 | 30.9 µM | 47.7 µM | > 50 µM | > 50 µM | > 50 µM | > 50 µM
16 | Cc1nc2ccccc2c2nc(Oc3ccc([N+](=O)[O-])cc3Cl)n(-c3ccc(Cl)cc3)c(=O)c12 | 4.9 µM | 13.8 µM | 4.8 µM | 7.88 µM | 18.2 µM | 10.1 µM
17 | Cc1cc(Oc2nc3c(c(C)nc4ccccc43)c(=O)n2-c2ccc(F)cc2)ccc1Cl | > 50 µM | > 50 µM | 41.4 µM | > 50 µM | > 50 µM | > 50 µM
18 | Cc1nc2ccccc2c2nc(Oc3ccccc3Cl)n(-c3ccc(F)cc3)c(=O)c12 | > 50 µM | > 50 µM | > 50 µM | > 50 µM | > 50 µM | > 50 µM
19 | COc1ccccc1Oc1nc2c(c(C)nc3ccccc32)c(=O)n1-c1ccccc1 | > 50 µM | > 50 µM | > 50 µM | > 50 µM | > 50 µM | 35.5 µM
20 | Cc1nc2ccccc2c2nc(Oc3ccc(Cl)cc3Cl)n(-c3ccccc3)c(=O)c12 | 22.8 µM | 42.9 µM | > 50 µM | > 50 µM | > 50 µM | > 50 µM
21 | Cc1nc2ccccc2c2nc(NC(C)(C)C)n(-c3ccccc3)c(=O)c12 | > 50 µM | > 50 µM | > 50 µM | > 50 µM | > 50 µM | > 50 µM
22 | Cc1nc2ccccc2c2nc(Nc3ccc(Cl)cc3)n(N)c(=O)c12 | > 50 µM | > 50 µM | > 50 µM | > 50 µM | > 50 µM | > 50 µM
23 | Cc1nc2ccccc2c2nc(Nc3ccccc3)n(N)c(=O)c12 | 30.3 µM | > 50 µM | 14.7 µM | > 50 µM | > 50 µM | > 50 µM
24 | Cc1nc2ccccc2c2nc3n(-c4ccccc4)cnn3c(=O)c12 | > 50 µM | > 50 µM | > 50 µM | > 50 µM | > 50 µM | > 50 µM
25 | O=c1[nH]cc(F)c(=O)[nH]1 [FLUOROURACIL] | 9.85 µM | 17.2 µM | 16.6 µM | 15.5 µM | > 50 µM | 9.67 µM
